Results taken from ChEMBL document CHEMBL1148487, “Chemical and functional identification and characterization of novel sulfated alpha-conotoxins from the cone snail Conus anemone” (J Med Chem, 2004).
Several values for one entry are separate records, joined by “and”; a condition that tells them apart may be missing. Equal values may be shown once.

Tests used:
[1] = target: Neuronal acetylcholine receptor; alpha3/beta2 (Rattus norvegicus, UniProt P04757+P12390); test: Inhibition of rat Nicotinic acetylcholine receptor alpha3-beta2 expressed in Xenopus Oocytes; assay type: cell-based
Summary of the method: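 Rat nAChR subunit cRNAs (50 nL, 5–50 ng/µL) injected into Xenopus oocytes, kept at 19 °C in ND96 pH 7.4 with gentamycin; two-electrode voltage clamp at −70 mV, 2–10 days post-injection. Peptide added to static bath, 3–10 min before agonist; sub-1 nM also perfused 10–15 min. IC50 from fitted concentration–response curves with Hill slope.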

[2] = target: Neuronal acetylcholine receptor subunit alpha-7 (Rattus norvegicus, UniProt Q05941); test: Compound was evaluated for inhibition of rat Nicotinic acetylcholine receptor alpha-7 (nAChR) in Xenopus Oocytes; assay type: cell-based
Summary of the method: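 Rat α7 nAChR cRNA (5–50 ng/µL, 50 nL) injected into Xenopus oocytes kept at 19 °C in ND96 (pH 7.4) plus gentamycin; two-electrode voltage clamp 2–10 days later at −70 mV. Peptide applied once three agonist responses differed <10%, added to static bath and incubated 3–10 min before agonist. IC50 and nH from concentration–response curve fit; 95% confidence intervals.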

[3] = Inhibition ratio of rat alpha 3 beta 2 nicotinic acetylcholine receptor (nAChR) to that of at alpha 7 nicotinic acetylcholine receptor (nAChR)

Chain of Neuronal acetylcholine receptor; alpha3/beta2 (P04757 whole entry, the tested form may be a part): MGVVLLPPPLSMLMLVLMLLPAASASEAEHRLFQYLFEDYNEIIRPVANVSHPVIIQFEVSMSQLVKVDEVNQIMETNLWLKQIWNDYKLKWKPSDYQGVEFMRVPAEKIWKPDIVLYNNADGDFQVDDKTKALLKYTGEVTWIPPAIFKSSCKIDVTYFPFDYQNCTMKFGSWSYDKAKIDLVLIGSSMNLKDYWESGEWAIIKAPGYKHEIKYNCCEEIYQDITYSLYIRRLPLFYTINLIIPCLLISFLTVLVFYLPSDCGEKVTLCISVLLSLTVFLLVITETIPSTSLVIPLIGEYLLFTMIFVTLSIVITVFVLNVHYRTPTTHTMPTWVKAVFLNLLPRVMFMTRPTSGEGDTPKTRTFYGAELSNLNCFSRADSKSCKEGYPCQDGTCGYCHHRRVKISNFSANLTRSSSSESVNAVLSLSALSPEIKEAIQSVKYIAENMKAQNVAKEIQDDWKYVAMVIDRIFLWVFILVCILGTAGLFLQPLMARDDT
Chain of Neuronal acetylcholine receptor; alpha3/beta2 (P12390 whole entry, the tested form may be a part): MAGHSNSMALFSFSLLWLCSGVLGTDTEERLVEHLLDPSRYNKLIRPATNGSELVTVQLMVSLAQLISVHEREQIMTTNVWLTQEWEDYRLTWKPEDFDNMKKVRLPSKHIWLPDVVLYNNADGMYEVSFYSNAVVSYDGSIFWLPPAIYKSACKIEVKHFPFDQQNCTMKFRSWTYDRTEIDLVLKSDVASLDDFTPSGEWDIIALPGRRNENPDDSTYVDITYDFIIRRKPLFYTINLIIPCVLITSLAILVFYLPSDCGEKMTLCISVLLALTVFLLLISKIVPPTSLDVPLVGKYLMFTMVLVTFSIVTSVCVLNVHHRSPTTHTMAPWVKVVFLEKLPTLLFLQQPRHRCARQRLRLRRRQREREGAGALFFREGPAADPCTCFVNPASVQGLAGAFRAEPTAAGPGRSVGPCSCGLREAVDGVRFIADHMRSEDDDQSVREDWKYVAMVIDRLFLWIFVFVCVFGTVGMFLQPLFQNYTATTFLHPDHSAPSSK
Chain of Neuronal acetylcholine receptor subunit alpha-7 (Q05941 whole entry): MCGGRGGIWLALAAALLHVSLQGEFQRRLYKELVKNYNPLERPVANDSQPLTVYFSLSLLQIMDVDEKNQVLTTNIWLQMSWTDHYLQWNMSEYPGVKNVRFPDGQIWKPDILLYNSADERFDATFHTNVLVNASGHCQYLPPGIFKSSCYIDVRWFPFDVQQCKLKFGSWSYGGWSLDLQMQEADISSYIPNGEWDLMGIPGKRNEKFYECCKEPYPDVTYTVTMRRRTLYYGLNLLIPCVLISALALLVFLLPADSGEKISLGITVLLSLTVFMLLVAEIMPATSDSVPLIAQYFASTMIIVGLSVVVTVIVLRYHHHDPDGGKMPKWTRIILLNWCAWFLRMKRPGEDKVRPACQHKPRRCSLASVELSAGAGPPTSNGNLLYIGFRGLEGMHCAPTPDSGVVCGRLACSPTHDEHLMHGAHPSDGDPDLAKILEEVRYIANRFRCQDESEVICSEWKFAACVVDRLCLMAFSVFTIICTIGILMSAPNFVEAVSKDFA

Structure (SMILES): CC(C)C[C@H](NC(=O)[C@H](CC(N)=O)NC(=O)[C@H](CO)NC(=O)[C@H](Cc1cnc[nH]1)NC(=O)[C@H](CCC(=O)O)NC(=O)[C@H](CC(C)C)NC(=O)[C@H](Cc1cnc[nH]1)NC(=O)[C@H](CS)NC(=O)[C@@H](NC(=O)[C@@H]1CCCN1C(=O)[C@H](CC(N)=O)NC(=O)[C@H](CO)NC(=O)[C@H](CS)NC(=O)[C@H](CS)NC(=O)CN)C(C)C)C(=O)N[C@@H](CS)C(N)=O
- IC50 [1]: 0.5 nM

Structure (SMILES): C[C@H](NC(=O)[C@H](C)NC(=O)[C@H](CS)NC(=O)[C@H](C)NC(=O)[C@H]1CCCN1C(=O)[C@H](Cc1cnc[nH]1)NC(=O)[C@H](CO)NC(=O)[C@H](CS)NC(=O)[C@H](CS)NC(=O)CNC(=O)CN)C(=O)N[C@@H](CC(N)=O)C(=O)N[C@@H](CC(N)=O)C(=O)N[C@@H](CCC(N)=O)C(=O)N[C@@H](CC(=O)O)C(=O)N[C@@H](Cc1ccc(OS(=O)(=O)O)cc1)C(=O)N[C@@H](CS)C(N)=O
- IC50 [1]: 0.64 nM

Structure (SMILES): C[C@H](NC(=O)[C@H](C)NC(=O)[C@H](CS)NC(=O)[C@H](C)NC(=O)[C@H]1CCCN1C(=O)[C@H](Cc1c[nH]cn1)NC(=O)[C@H](CO)NC(=O)[C@H](CS)NC(=O)[C@H](CS)NC(=O)CNC(=O)CNC(=O)CN)C(=O)N[C@@H](CC(N)=O)C(=O)N[C@@H](CC(N)=O)C(=O)N[C@@H](CCC(N)=O)C(=O)N[C@@H](CC(=O)O)C(=O)N[C@@H](Cc1ccc(O)cc1)C(=O)N[C@@H](CS)C(N)=O
- IC50 [1]: 0.2 nM

Structure (SMILES): C[C@H](NC(=O)[C@H](C)NC(=O)[C@H](CS)NC(=O)[C@H](C)NC(=O)[C@H]1CCCN1C(=O)[C@H](Cc1cnc[nH]1)NC(=O)[C@H](CO)NC(=O)[C@H](CS)NC(=O)[C@H](CS)NC(=O)CNC(=O)CN)C(=O)N[C@@H](CC(N)=O)C(=O)N[C@@H](CC(N)=O)C(=O)N[C@@H](CCC(N)=O)C(=O)N[C@@H](CC(=O)O)C(=O)N[C@@H](Cc1ccc(O)cc1)C(=O)N[C@@H](CS)C(=O)O
- IC50 [1]: 0.54 nM

Structure (SMILES): C[C@H](NC(=O)[C@H](C)NC(=O)[C@H](CS)NC(=O)[C@H](C)NC(=O)[C@H]1CCCN1C(=O)[C@H](Cc1cnc[nH]1)NC(=O)[C@H](CO)NC(=O)[C@H](CS)NC(=O)[C@@H](N)CS)C(=O)N[C@@H](CC(N)=O)C(=O)N[C@@H](CC(N)=O)C(=O)N[C@@H](CCC(N)=O)C(=O)N[C@@H](CC(=O)O)C(=O)N[C@@H](Cc1ccc(O)cc1)C(=O)N[C@@H](CS)C(N)=O
- IC50 [1]: 5.84 nM

Structure (SMILES): C[C@H](NC(=O)[C@H](C)NC(=O)[C@H](CS)NC(=O)[C@H](C)NC(=O)[C@H]1CCCN1C(=O)[C@H](Cc1c[nH]cn1)NC(=O)[C@H](CO)NC(=O)[C@H](CS)NC(=O)[C@H](CS)NC(=O)CNC(=O)CN)C(=O)N[C@@H](CC(N)=O)C(=O)N[C@@H](CC(N)=O)C(=O)N[C@@H](CCC(N)=O)C(=O)N[C@@H](CC(=O)O)C(=O)N[C@@H](Cc1ccc(O)cc1)C(=O)N[C@@H](CS)C(N)=O
- IC50 [2]: 76 nM
- Ratio [3]: 0.004
- IC50 [1]: 0.28 nM and 0.3 nM

Structure (SMILES): C[C@H](NC(=O)[C@H](CS)NC(=O)[C@H](C)NC(=O)[C@H]1CCCN1C(=O)[C@H](CC1=CNCN1)NC(=O)[C@H](CO)NC(=O)[C@H](CS)NC(=O)[C@H](CS)NC(=O)CN)C(=O)N[C@@H](CC(N)=O)C(=O)N[C@@H](CC(N)=O)C(=O)N[C@@H](CCC(N)=O)C(=O)N[C@@H](CC(=O)O)C(=O)N[C@@H](Cc1ccc(O)cc1)C(=O)N[C@@H](CS)C(N)=O
- IC50 [1]: 0.17 nM

Structure (SMILES): CC[C@H](C)[C@H](NC(=O)[C@H](Cc1c[nH]cn1)NC(=O)[C@H](CCC(N)=O)NC(=O)[C@H](CC(N)=O)NC(=O)[C@H](CC(N)=O)NC(=O)CNC(=O)[C@H](C)NC(=O)[C@H](CS)NC(=O)[C@H](C)NC(=O)[C@@H]1CCCN1C(=O)[C@H](Cc1c[nH]cn1)NC(=O)[C@H](CO)NC(=O)[C@H](CS)NC(=O)[C@H](CS)NC(=O)CN)C(=O)N[C@@H](CS)C(N)=O
- IC50 [1]: 1.1 nM

Structure (SMILES): CC(C)C[C@H](NC(=O)[C@H](CC(N)=O)NC(=O)[C@H](CO)NC(=O)[C@H](Cc1c[nH]cn1)NC(=O)[C@H](CCC(=O)O)NC(=O)[C@H](CC(C)C)NC(=O)[C@H](Cc1c[nH]cn1)NC(=O)[C@H](CS)NC(=O)[C@@H](NC(=O)[C@@H]1CCCN1C(=O)[C@H](CC(N)=O)NC(=O)[C@H](CO)NC(=O)[C@H](CS)NC(=O)[C@H](CS)NC(=O)CN)C(C)C)C(=O)N[C@@H](CS)C(N)=O
- Ratio [3]: 0.0025
